# How the values were obtained:
# [1] = Inhibition of human KSP
# [2] = Ratio of IC50 for induction of mitotic arrest in human […] to IC50 for induction of mitotic arrest in […] human KB-V-1 cells; format: functional
# Method in brief: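 Phospho-nucleolin mitotic-arrest assay in parental KB-3-1 and MDR1-overexpressing KB-V-1 cells (>500-fold higher MDR1 mRNA). Cells were treated in triplicate for 16 h across 10 000 to 0.1 nM (11-point, half-log series; 0.1% DMSO final). Total nucleolin was bead-captured from lysates and phospho-nucleolin detected by TG3 antibody plus a ruthenium-labelled secondary. Ratio = IC50 (KB-V-1) / IC50 (KB-3-1).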
# [3] = tested on: A2780; assay: Induction of mitotic arrest in human A2780 cells expressing MDR1 after 16 hrs; format: functional, cell-based; details: A2780, 16 h
# [4] = Dissociation constant, pKa by Sirius GLpKa titrator; format: physicochemical
# Method in brief: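 Potentiometric pKa measured on a Sirius GLpKa titrator; mean of n = 3 determinations unless marked as a single determination.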
# [5] = target: Voltage-gated inwardly rectifying potassium channel KCNH2 (Homo sapiens, UniProt Q12809)
# [6] = tested on: A2780; assay: Induction of mitotic arrest in human A2780 cells […] clr:NU/NU-nuBR mouse assessed as minimum plasma concentration required to induce maximum mitotic arrest after 22 hrs; format: functional
# [7] = Inhibition of human KSP in presence of 30% mouse serum
# Method in brief: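 KSP ATPase assay as the primary one (0.25 nM KSP motor domain, microtubules, 1 mM ATP, pH 6.8, 3 h at RT, quinaldine red phosphate read-out), run with 30% mouse serum dialysed against reaction buffer (12-14 kDa cutoff). Mean of at least 3 experiments unless noted.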
# [8] = tested on: Rattus norvegicus; assay: AUC in rat at 1 mg/kg, iv; format: ADME, organism-based, Plasma; set-up: dose 1 mg/kg, route intravenous; details: in vivo
# [9] = tested on: Rattus norvegicus; assay: AUC in rat at 12 mg/kg, iv; format: ADME, organism-based, Plasma; set-up: dose 12 mg/kg, route intravenous; details: in vivo
# [10] = tested on: Rattus norvegicus; assay: AUC in rat at 4 mg/kg, iv; format: ADME, organism-based, Plasma; set-up: dose 4 mg/kg, route intravenous; details: in vivo
# Chain of Voltage-gated inwardly rectifying potassium channel KCNH2 (Q12809 whole entry): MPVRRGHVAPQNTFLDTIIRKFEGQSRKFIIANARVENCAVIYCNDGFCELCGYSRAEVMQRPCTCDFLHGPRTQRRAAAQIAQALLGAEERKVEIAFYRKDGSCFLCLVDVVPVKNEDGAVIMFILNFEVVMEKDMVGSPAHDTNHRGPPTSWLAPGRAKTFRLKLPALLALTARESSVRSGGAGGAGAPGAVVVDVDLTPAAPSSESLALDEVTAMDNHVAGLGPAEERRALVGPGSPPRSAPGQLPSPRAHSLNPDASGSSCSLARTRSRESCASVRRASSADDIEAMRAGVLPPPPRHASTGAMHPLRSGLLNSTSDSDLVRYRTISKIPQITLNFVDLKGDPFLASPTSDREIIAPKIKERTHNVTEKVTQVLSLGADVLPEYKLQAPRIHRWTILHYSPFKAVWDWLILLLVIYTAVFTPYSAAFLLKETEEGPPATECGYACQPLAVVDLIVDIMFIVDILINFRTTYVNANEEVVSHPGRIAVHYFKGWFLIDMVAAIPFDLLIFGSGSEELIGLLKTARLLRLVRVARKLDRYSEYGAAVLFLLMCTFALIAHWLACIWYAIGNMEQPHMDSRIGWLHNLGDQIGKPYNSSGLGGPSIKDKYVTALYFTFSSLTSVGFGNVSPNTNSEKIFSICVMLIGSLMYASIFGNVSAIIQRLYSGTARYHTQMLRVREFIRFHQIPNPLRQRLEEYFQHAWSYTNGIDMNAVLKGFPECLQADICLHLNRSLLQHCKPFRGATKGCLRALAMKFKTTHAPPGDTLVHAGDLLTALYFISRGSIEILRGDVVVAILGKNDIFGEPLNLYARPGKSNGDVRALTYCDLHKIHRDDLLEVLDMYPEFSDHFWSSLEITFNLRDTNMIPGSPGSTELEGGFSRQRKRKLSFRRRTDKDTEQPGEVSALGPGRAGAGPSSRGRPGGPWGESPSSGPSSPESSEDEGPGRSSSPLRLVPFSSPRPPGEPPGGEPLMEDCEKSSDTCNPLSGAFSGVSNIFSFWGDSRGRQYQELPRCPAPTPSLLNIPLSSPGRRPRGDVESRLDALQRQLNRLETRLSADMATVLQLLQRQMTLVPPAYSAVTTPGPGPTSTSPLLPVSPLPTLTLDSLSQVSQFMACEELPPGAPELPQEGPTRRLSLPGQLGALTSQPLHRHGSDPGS
Structure (SMILES),IC50 [1] [nM],EC50 [3] [nM],pKa [4],EC90 [6] [nM],other results
CN1CC[C@H](N(C)C(=O)N2CC(c3cc(F)ccc3F)=C[C@@]2(CO)c2ccccc2)[C@@H](F)C1,11.5,16.5,6.6,–,Ratio [2]: 2.4; IC50 [5]: 36900 nM
CN1CCC(N(C)C(=O)N2CC(c3cc(F)ccc3F)=C[C@H]2c2ccccc2)CC1,4,–,–,400,–
CN1CCC(N(C)C(=O)N2CC(c3cc(F)ccc3F)=C[C@@]2(CO)c2ccccc2)CC1,6.2,5.6,8.8,125,IC50 [7]: 29.1 nM
CC(=O)O[C@H]1C(=O)[C@@]2(C)[C@H]([C@H](OC(=O)c3ccccc3)[C@]3(O)C[C@H](OC(=O)[C@H](O)[C@@H](NC(=O)c4ccccc4)c4ccccc4)C(C)=C1C3(C)C)[C@]1(OC(C)=O)CO[C@@H]1C[C@@H]2O [PACLITAXEL],0.5,> 10000,–,–,–
CN(C(=O)N1CC(c2cc(F)ccc2F)=C[C@@]1(CO)c1ccccc1)C1CCNCC1,7.4,–,9.8,–,–
CN(C)C(=O)N1CC(c2cc(F)ccc2F)=C[C@@]1(CO)c1ccccc1,78,–,–,–,–
CN1CC[C@@H](N(C)C(=O)N2CC(c3cc(F)ccc3F)=C[C@@]2(CO)c2ccccc2)[C@H](F)C1,11.9,37.6,–,–,Ratio [2]: 2.9

# Further lines, with some results ahead:
IC50 [1] [nM],EC50 [3] [nM],pKa [4],EC90 [6] [nM],Structure (SMILES),other results
13.3,13.8,–,–,CN1CC[C@@H](N(C)C(=O)N2CC(c3cc(F)ccc3F)=C[C@@]2(CO)c2ccccc2)[C@@H](F)C1,Ratio [2]: 4.8
5.9,–,7.5,–,CN(C(=O)N1CC(c2cc(F)ccc2F)=C[C@@]1(CO)c1ccccc1)C1CCN(C2CC2)CC1,–
5,22.5,–,1425,CN(C)C(=O)N1CC(c2cc(F)ccc2F)=C[C@@]1(CC[C@@H](N)C(F)F)c1ccccc1,IC50 [7]: 84.2 nM; IC50 [5]: 15900 nM
5.1,–,9.1,–,CN(C(=O)N1CC(c2cc(F)ccc2F)=C[C@@]1(CO)c1ccccc1)C1CCN(CC2CC2)CC1,–
34.1,–,4.9,–,CN(C(=O)N1CC(c2cc(F)ccc2F)=C[C@@]1(CO)c1ccccc1)C1CCN(CC(F)F)CC1,–
5,4.8,7.6,100,CN(C(=O)N1CC(c2cc(F)ccc2F)=C[C@@]1(CO)c1ccccc1)C1CCN(CCF)CC1,AUC [8]: 0.5 µM·h; IC50 [7]: 38.8 nM; AUC [9]: 9.5 µM·h; AUC [10]: 2.5 µM·h

# Source: ChEMBL document CHEMBL1155077, “Kinesin spindle protein (KSP) inhibitors. 9. Discovery of (2S)-4-(2,5-difluorophenyl)-n-[(3R,4S)-3-fluoro-1-methylpiperidin-4-yl]-2-(hydroxymethyl)-N-methyl-2-phenyl-2,5-dihydro-1H-pyrrole-1-carboxamide (MK-0731) for the treatment of taxane-refractory cancer” (J Med Chem, 2008)
